Data published in ChEMBL document CHEMBL5370587, “Fungal Anthraquinone Photoantimicrobials Challenge the Dogma of Cationic Photosensitizers” (J Nat Prod, 2023).

How the values were obtained:
Candida albicans [1] = test: Antifungal activity against Candida albicans 501670 assessed as reduction in microbial growth preincubated for 60 mins under dark condition and measured after 20 to 24 hrs at room temperature by RPMI-1640 based dilution assay
Escherichia coli [2] = test: Antibacterial activity against Escherichia coli DSM1103 assessed as reduction in microbial growth preincubated for 60 mins under dark condition and measured after 20 to 24 hrs at room temperature by muller hinton broth based dilution assay; format: functional; conditions: time 20-24 hrs
In short: (§1)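 Bacteria grown overnight at 37 °C for 15−18 h in the dark, then set to 0.5 McFarland (read at 600 nm) and diluted 1:50 in Müller-Hinton broth to (2–8) × 10⁵ CFU/mL. Dark plate held at room temperature, then incubated at 37 °C. After 20−24 h, turbidity was read against the untreated growth control, with blanks subtracted. Compounds tested at ≥10 concentrations in biological triplicate.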

Candida albicans [3] = test: Antifungal activity against Candida albicans 501670 assessed as reduction in microbial growth preincubated for 60 mins under dark condition followed by 478 nm light irradiation and measured after 20 to 24 hrs by RPMI-1640 based dilution assay; conditions: Candida albicans, 501670, light or radiation study
A549 [4] = test: Photo index, ratio of EC50 for human A549 cells killed in the absence of light to EC50 for human A549 cells killed after irradiation; format: functional
In short: (§2)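 SRB assay: cells seeded in Opti-MEM with 2.4% FCS, treated 24 h later with 0.3–25.0 μM, medium replaced after 24 h. Duplicate plates were irradiated with blue light (468 nm, 9.3 J/cm²) or green light (519 nm, 30.0 J/cm²), or kept dark, then held 48 h at 37 °C, 5% CO₂. EC50 from Hill fit; photoindex = EC50 dark / EC50 irradiated.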

Staphylococcus aureus [5] = test: Antibacterial activity against Staphylococcus aureus DSM1104 assessed as reduction in microbial growth preincubated for 60 mins under dark condition followed by 530 nm light irradiation and measured after 20 to 24 hrs by muller hinton broth based dilution assay; format: functional; conditions: DSM1104, light or radiation study, time 21-25 hrs
In short: (§3)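 PhotoMIC (modified EUCAST broth microdilution): 0.5 McFarland suspensions diluted 1:50 in Mueller-Hinton broth (bacteria, 2–8 × 10⁵ CFU/mL) or 1:10 in double-strength RPMI-1640 (yeast, 0.5–2.5 × 10⁵ CFU/mL); ≥10 concentrations, biological triplicates; 60 min dark preincubation, then 30 J/cm² irradiation or dark duplicate plate; 37 °C, 20–24 h; turbidity versus growth control, blanks subtracted.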

A549 [6] = test: Phototoxicity against human A549 cells assessed as reduction in cell growth preincubated with compound for 24 hrs followed by blue light irradiation at 468 nm for 7 mins 30 sec and measured after 48 hrs by SRB assay; format: functional, cell-based; conditions: A549, light or radiation study
In short: (§4)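 Cells (A549 2000, AGS 2500, T24 1500 per well) seeded in Opti-MEM with 2.4% FCS. After 24 h, treated with 25.0−0.3 μM (six levels). After another 24 h, medium was replaced and cells got blue light (468±27 nm, 9.3 J/cm²). Held 48 h at 37 °C, 5% CO2, then TCA-fixed and SRB-stained, read at 540 nm. EC50 from variable-slope fit with 95% CI.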

Escherichia coli [7] = test: Antibacterial activity against Escherichia coli DSM1103 assessed as reduction in microbial growth preincubated for 60 mins under dark condition followed by 428 nm light irradiation and measured after 20 to 24 hrs by muller hinton broth based dilution assay; format: functional; conditions: DSM1103, light or radiation study, time 21-25 hrs
In short: as §3

Candida albicans [8] = test: Antifungal activity against Candida albicans 501670 assessed as reduction in microbial growth preincubated for 60 mins under dark condition followed by 530 nm light irradiation and measured after 20 to 24 hrs by RPMI-1640 based dilution assay; conditions: Candida albicans, 501670, light or radiation study
AGS [9] = test: Photo index, ratio of EC50 for human AGS cells killed in the absence of light to EC50 for human AGS cells killed after irradiation; format: functional
In short: as §2

Staphylococcus aureus [10] = test: Antibacterial activity against Staphylococcus aureus DSM1104 assessed as reduction in microbial growth preincubated for 60 mins under dark condition followed by 428 nm light irradiation and measured after 20 to 24 hrs by muller hinton broth based dilution assay; format: functional; conditions: DSM1104, light or radiation study, time 21-25 hrs
In short: as §3

Candida albicans [11] = test: Antifungal activity against Candida albicans 501670 assessed as reduction in microbial growth preincubated for 60 mins under dark condition followed by 428 nm light irradiation and measured after 20 to 24 hrs by RPMI-1640 based dilution assay; conditions: Candida albicans, 501670, light or radiation study
T-24 [12] = test: Photo index, ratio of EC50 for human T24 cells killed in the absence of light to EC50 for human T24 cells killed after irradiation; format: functional
In short: as §2

Staphylococcus aureus [13] = test: Antibacterial activity against Staphylococcus aureus DSM1104 assessed as reduction in microbial growth preincubated for 60 mins under dark condition and measured after 20 to 24 hrs at room temperature by muller hinton broth based dilution assay; format: functional; conditions: time 20-24 hrs
In short: as §1

AGS [14] = test: Phototoxicity against human AGS cells assessed as reduction in cell growth preincubated with compound for 24 hrs followed by blue light irradiation at 468 nm for 7 mins 30 sec and measured after 48 hrs by SRB assay; format: functional, cell-based; conditions: light or radiation study
In short: as §4

Staphylococcus aureus [15] = test: Antibacterial activity against Staphylococcus aureus DSM1104 assessed as reduction in microbial growth preincubated for 60 mins under dark condition followed by 478 nm light irradiation and measured after 20 to 24 hrs by muller hinton broth based dilution assay; format: functional; conditions: DSM1104, light or radiation study, time 21-25 hrs
In short: as §3

AGS [16] = test: Phototoxicity against human AGS cells assessed as reduction in cell growth preincubated with compound for 24 hrs under dark condition and measured after 48 hrs by SRB assay; format: functional, cell-based; conditions: light or radiation study
In short: (§5)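 Dark control plate processed the same way: cells (A549 2000, AGS 2500, T24 1500 per well) in Opti-MEM with 2.4% FCS, dosed at 25.0−0.3 μM 24 h after seeding. Medium renewed after 24 h, then 48 h further at 37 °C, 5% CO2 without light. SRB read-out at 540 nm after TCA fixation. EC50 with 95% CI from variable-slope fit.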

T-24 [17] = test: Phototoxicity against human T24 cells assessed as reduction in cell growth preincubated with compound for 24 hrs under dark condition and measured after 48 hrs by SRB assay; format: functional, cell-based; conditions: T-24, light or radiation study
In short: as §5

Escherichia coli [18] = test: Antibacterial activity against Escherichia coli DSM1103 assessed as reduction in microbial growth preincubated for 60 mins under dark condition followed by 530 nm light irradiation and measured after 20 to 24 hrs by muller hinton broth based dilution assay; format: functional; conditions: DSM1103, light or radiation study, time 21-25 hrs
In short: as §3

T-24 [19] = test: Phototoxicity against human T24 cells assessed as reduction in cell growth preincubated with compound for 24 hrs followed by blue light irradiation at 468 nm for 7 mins 30 sec and measured after 48 hrs by SRB assay; format: functional, cell-based; conditions: T-24, light or radiation study
In short: as §4

Escherichia coli [20] = test: Antibacterial activity against Escherichia coli DSM1103 assessed as reduction in microbial growth preincubated for 60 mins under dark condition followed by 478 nm light irradiation and measured after 20 to 24 hrs by muller hinton broth based dilution assay; format: functional; conditions: DSM1103, light or radiation study, time 21-25 hrs
In short: as §3

A549 [21] = test: Phototoxicity against human A549 cells assessed as reduction in cell growth preincubated with compound for 24 hrs under dark condition and measured after 48 hrs by SRB assay; format: functional, cell-based; conditions: A549, light or radiation study
In short: as §5

`C[C@@H]1[C@H](O)[C@@H](C)/C=C/C=C/C=C/C=C/C=C/C=C/C=C/[C@H](O[C@@H]2O[C@H](C)[C@@H](O)[C@H](N)[C@@H]2O)C[C@@H]2O[C@](O)(C[C@@H](O)C[C@@H](O)[C@H](O)CC[C@@H](O)C[C@@H](O)CC(=O)O[C@H]1C)C[C@H](O)[C@H]2C(=O)O` [AMPHOTERICIN B] was tested, and the MIC (Candida albicans [1]) was 0.22 µM.
`O=C(N[C@H](CO)[C@H](O)c1ccc([N+](=O)[O-])cc1)C(Cl)Cl` [CHLORAMPHENICOL] was tested, and the MIC (Escherichia coli [2]) was 6.1 µM.
In the case of `Cc1cc(O)c2c(c1)C(=O)c1cc(O)cc(O)c1C2=O` [EMODIN], the MIC (Candida albicans [3]) is reported as 2.78 µM, the “Ratio EC50” value (A549 [4]) is reported as 7 and the MIC (Staphylococcus aureus [5]) is reported as 11.1 µM. The MIC (Escherichia coli [2]) was over 92 µM, the EC50 (A549 [6]) was 2900 nM and the MIC (Escherichia coli [7]) was 11.1 µM. For the same compound, the MIC (Candida albicans [8]) was 46 µM, the “Ratio EC50” value (AGS [9]) was over 16 and the MIC (Staphylococcus aureus [10]) was 1.85 µM. The MIC (Candida albicans [11]) was 0.37 µM, the “Ratio EC50” value (T-24 [12]) was over 15 and the MIC (Staphylococcus aureus [13]) was over 92 µM. The EC50 (AGS [14]) was 1500 nM, the MIC (Candida albicans [1]) was over 92 µM and the MIC (Staphylococcus aureus [15]) was 1.85 µM. The EC50 (AGS [16]) was over 25000 nM, the EC50 (T-24 [17]) was over 25000 nM and the MIC (Escherichia coli [18]) was over 92 µM. It also gave an EC50 (T-24 [19]) of 1700 nM, an MIC (Escherichia coli [20]) of over 92 µM and an EC50 (A549 [21]) of 19000 nM.
`CC[C@H]1OC(=O)[C@H](C)[C@@H](O[C@H]2C[C@@](C)(OC)[C@@H](O)[C@H](C)O2)[C@H](C)[C@@H](O[C@@H]2O[C@H](C)C[C@H](N(C)C)[C@H]2O)[C@](C)(O)C[C@@H](C)C(=O)[C@H](C)[C@@H](O)[C@]1(C)O` [ERYTHROMYCIN] gave an MIC (Staphylococcus aureus [13]) of 1.4 µM.
